Results on 12 molecules are retold here after ChEMBL document CHEMBL3351569, “Synthesis and antiproliferative activity of some new thieno[2,3-d]pyrimidin-4(3H)-ones containing 1,2,4-triazole and 1,3,4-thiadiazole moiety” (Eur J Med Chem, 2014).

A short description of test [1]: Antiproliferative activity against human LEP-3 cells by CellTiter-96 non-radioactive assay. It is filed as cell-based. An outline of the steps:
(§1)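 Compounds were dissolved in DMSO at 4 mg/ml (stock) and diluted 1:10, 1:100, 1:1000 and 1:10 000. Cells were incubated 24 h with compound, with untreated cells in unmodified medium as the control. MTS reagent was then added for 2 h at 37°C under 5% CO2/95% air, and absorbance was read at 490 nm. Viability is expressed as % of untreated control (100%) at each concentration, and IC50/EC50 were calculated from it.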

Test [2] concerns HepG2. Put plainly: Cytotoxicity against human HepG2 cells assessed as reduction in cell viability after 24 hrs by MTS assay. Type of test: functional, cell-based. As to conditions: HepG2, 24 h. An outline of the steps:
as §1
A general note: Tetrazolium assays rely on reduction of a dye to a coloured formazan, in cell work by metabolically active cells.

Test [3] deals with MDA-MB-231. Put plainly: Antiproliferative activity against human MDA-MB-231 cells by CellTiter-96 non-radioactive assay. It is filed as functional, cell-based. An outline of the steps:
as §1

For test [4], the system named is HeLa. Put plainly: Cytotoxicity against human HeLa cells assessed as reduction in cell viability after 24 hrs by MTS assay. Type of test: functional, cell-based. In short, it runs like this:
as §1

Test [5] deals with HT-29. Put plainly: Antiproliferative activity against human HT-29 cells by CellTiter-96 non-radioactive assay. Type of test: functional, cell-based. An outline of the steps:
as §1

For test [6], the system named is HeLa. Put plainly: Antiproliferative activity against human HeLa cells by CellTiter-96 non-radioactive assay. It is filed as functional, cell-based. In short, it runs like this:
as §1

The subject of test [7] is MDA-MB-231. Put plainly: Cytotoxicity against human MDA-MB-231 cells assessed as reduction in cell viability after 24 hrs by MTS assay. As to conditions: MDA-MB-231, 24 h. It is filed as functional, cell-based. An outline of the steps:
as §1

Test [8] is described as follows: Cytotoxicity against human LEP-3 cells assessed as reduction in cell viability after 24 hrs by MTS assay. As to conditions: LEP-3, 24 h. Type of test: cell-based. An outline of the steps:
as §1

The test system of test [9] is HT-29. Put plainly: Cytotoxicity against human HT-29 cells assessed as reduction in cell viability after 24 hrs by MTS assay. It is filed as functional, cell-based. As to conditions: HT-29, 24 h. In short, it runs like this:
as §1

Test [10] deals with HepG2. Put plainly: Antiproliferative activity against human HepG2 cells by CellTiter-96 non-radioactive assay. It is filed as functional, cell-based. In short, it runs like this: as §1

As usually defined, the EC50 is the concentration at which the effect is half-maximal. As a reminder, the IC50 is the concentration that inhibits the measured activity by half. As to `O=c1[nH]c(Cc2nnc(S)n2-c2ccccc2)nc2sc3c(c12)CCCC3`, the EC50 in test [1] turned out to be 0.46 µM; with MDA-MB-231 [3] it was 1.2 µM; with HT-29 [5] it was 1.8 µM. Further, the IC50 with HepG2 [2] is 1800 µM; in the test on HeLa [4], 0.00095 µM.

Regarding `Cc1c(C(=O)O)sc2nc(Cc3nnc(S)n3-c3ccccc3)[nH]c(=O)c12`, the EC50 was 1.21 µM in [1], 0.3 µM in the test with MDA-MB-231 [3], 0.12 µM in the test on HeLa [6] and 0.86 µM with HT-29 [5]. For the same molecule, the IC50 in the test with HepG2 [2] was 0.29 µM.

For `CCNc1nnc(Cc2nc3sc4c(c3c(=O)[nH]2)CCCC4)s1`, the 50% inhibitory concentration (IC50) with HepG2 [2] came out at 0.21 µM; in the test on MDA-MB-231 [7], 1.26 µM; in test [8] it was 0.44 µM; with HeLa [4], 3.8 µM; with HT-29 [9], 0.097 µM.

Consider `CCNc1nnc(Cc2nc3sc(C(=O)OCC)c(C)c3c(=O)[nH]2)s1`, for which the EC50 is 0.31 µM in test [1], 1.26 µM in the test on HepG2 [10] and 0.42 µM in the test on HT-29 [5]. Also, the IC50 in the test on MDA-MB-231 [7] worked out at 0.0012 µM; in the test on HeLa [4], 3.31 µM.

As to `O=c1[nH]c(Cc2nnc(Nc3ccccc3)s2)nc2sc3c(c12)CCCC3`, the IC50 with HepG2 [2] was 1.23 µM; with MDA-MB-231 [7], 0.0374 µM; in test [8], 3.17 µM; in the test on HeLa [4], 1.85 µM; with HT-29 [9], 0.13 µM.

Take `CCOC(=O)c1sc2nc(Cc3nnc(Nc4ccccc4)s3)[nH]c(=O)c2c1C`: the figures for the EC50 (in test [1]; in the test on MDA-MB-231 [3]; with HT-29 [5]) were 0.26 µM, 0.0018 µM and 1.5 µM, respectively. Further, the IC50 is 0.88 µM in the test on HepG2 [2] and 2.3 µM with HeLa [4].

Turning to `NNC(=O)Cc1nc2sc3c(c2c(=O)[nH]1)CCCC3`, the EC50 was 2.21 µM in test [1]; 1.54 µM in the test on MDA-MB-231 [3]; 2.52 µM in the test with HeLa [6]; 2.18 µM with HepG2 [10]; 2.12 µM in the test on HT-29 [5].

Turning to `CCNC(=S)NNC(=O)Cc1nc2sc3c(c2c(=O)[nH]1)CCCC3`, the concentration for a half-maximal effect (EC50) is 0.12 µM in test [1]; 1.8 µM with MDA-MB-231 [3]; 0.032 µM with HeLa [6]; 1.02 µM with HepG2 [10]; 0.04 µM in the test on HT-29 [5].

In the case of `CCNC(=S)NNC(=O)Cc1nc2sc(C(=O)OCC)c(C)c2c(=O)[nH]1`, the EC50 was 0.025 µM in [1], 0.19 µM in the test on HepG2 [10] and 0.089 µM with HT-29 [5]. Further, the 50% inhibitory concentration (IC50) with MDA-MB-231 [7] came to 0.0391 µM; with HeLa [4], 1.7 µM.

As for `CCOC(=O)c1sc2nc(CC(=O)NNC(=S)Nc3ccccc3)[nH]c(=O)c2c1C`, the IC50 amounted to 1.47 µM in the test with HepG2 [2]; 1.21 µM in the test on MDA-MB-231 [7]; 1500 µM in [8]; 9.3 µM in the test on HeLa [4]; 0.00156 µM in the test with HT-29 [9].

As for `CCn1c(S)nnc1Cc1nc2sc3c(c2c(=O)[nH]1)CCCC3`, the EC50 in [1] was 1.14 µM; in the test on MDA-MB-231 [3] it was 0.13 µM; with HepG2 [10], 2.08 µM; in the test with HT-29 [5] it was 2.43 µM. Also, the IC50 in the test on HeLa [4] turned out to be 1.69 µM.

Turning to `CCn1c(S)nnc1Cc1nc2sc(C(=O)O)c(C)c2c(=O)[nH]1`, the EC50 was 1.4 µM in [1]; 1.16 µM in the test with MDA-MB-231 [3]; 2.34 µM in the test with HeLa [6]; 1.4 µM in the test on HepG2 [10]; 0.91 µM with HT-29 [5].
